# An excerpt weighted towards active compounds, which were near 0.77% of everything screened.
# bIAP inhibitor: blocks bovine intestinal alkaline phosphatase activity | purified bovine IAP, CDP-star luminescence, 30 min | inhibition, % at 20 µM | 190,000 tested, under 10 active | AID 1019;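 active means over 50% inhibition of intestinal alkaline phosphatase at 20 µM in the single-dose screen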
#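 Incubation: 30 min reaction at room temperature / Material: purified bovine intestinal alkaline phosphatase (IAP) enzyme / Input: enzyme at 1/65,000,000 dilution / Dosing: 20 µM single dose / Signal: CDP-star luminescence signal / Reagent: CDP-star chemiluminescent phosphatase substrate, 30 µM final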
# mIAP inh: mouse IAP inhibition; inhibition, % at 10 µM; hit rate 0.2% among 330,000; purified mouse IAP, CDP-Star luminescence, 30 min; AID 2806;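 active means inhibition of at least 40% at 10 µM in the primary screen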;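 further: plate controls were DMSO with enzyme for no effect and no enzyme wells for full effect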
# hIAP activ: human IAP activation; hit rate 0.16% among 330,000; P09923; activation factor at 10 µM; purified human IAP, CDP-Star luminescence, 30 min; active compounds read high; 1 = vehicle-only enzyme, 0 = enzyme-free background; AID 2524;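 active means activation factor of the enzyme at least 2-fold when tested at 20 µM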
# Target sequence (P09923 whole entry, looked up): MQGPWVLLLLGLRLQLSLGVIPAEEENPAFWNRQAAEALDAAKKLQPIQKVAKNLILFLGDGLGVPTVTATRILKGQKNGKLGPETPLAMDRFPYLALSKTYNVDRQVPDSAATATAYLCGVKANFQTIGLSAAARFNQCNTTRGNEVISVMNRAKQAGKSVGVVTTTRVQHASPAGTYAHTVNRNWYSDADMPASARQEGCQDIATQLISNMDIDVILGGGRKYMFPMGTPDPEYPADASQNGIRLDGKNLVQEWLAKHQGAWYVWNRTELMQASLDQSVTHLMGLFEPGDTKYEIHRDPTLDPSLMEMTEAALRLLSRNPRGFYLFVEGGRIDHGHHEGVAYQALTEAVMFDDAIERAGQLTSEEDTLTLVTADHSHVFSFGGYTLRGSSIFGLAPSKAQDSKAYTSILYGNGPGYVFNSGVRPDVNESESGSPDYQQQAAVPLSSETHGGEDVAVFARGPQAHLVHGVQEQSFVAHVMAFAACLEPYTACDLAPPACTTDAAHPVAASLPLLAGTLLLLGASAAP
# mIAP act: increases mouse intestinal alkaline phosphatase activity; muIAP, CDP-Star luminescence, 30 min; active compounds read high; 1 = vehicle-only enzyme signal, 0 = enzyme-free wells; activation factor at 10 µM; AID 2805; hit rate 0.24% among 330,000;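 active means activation factor of at least 2 at 20 µM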
#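 Assay system: mouse IAP enzyme; reagent: chemiluminescent substrate CDP-Star; dosing: test compounds delivered from DMSO solution; schedule: 30 min at room temperature; measured by: luminescence from enzymatic CDP-Star hydrolysis; controls: DMSO-only wells and no-enzyme negative control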
# bIAP activator: increases bovine intestinal alkaline phosphatase activity | purified bovine IAP, CDP-star luminescence, 30 min; active compounds read high; fold of DMSO-control signal, blank-subtracted | activation factor at 20 µM | hit rate 0.17% among 200,000 | AID 1016;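 active means activation factor of 2 or more at 20 µM, a signal rise over negative controls twice the positive control's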
# hIAP inh: blocks human intestinal alkaline phosphatase; P09923; purified IAP, CDP-Star luminescence, 30 min; inhibition, % at 10 µM; hit rate 0.12% among 330,000;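 active means inhibition reaching a set limit with compound at 10 µM in the primary screen, cut at about 35% in these data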;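 further: plate controls were DMSO wells with enzyme for no effect and no-enzyme buffer wells for full effect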
# mIAP inh confirm: mouse IAP inhibition confirmation. shares compounds with mIAP inh. purified mouse IAP, CDP-Star luminescence, 30 min. inhibition, % at 10 µM. hit rate 4.7% among 11,000. AID 434971;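 active means inhibition of at least 40% at 10 µM in either of the two replicates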;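 further: plate controls were DMSO wells with enzyme for no effect and buffer wells lacking enzyme for full effect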
# * hit, by the source's call; i = inactive; · = not tested or not shown.
SMILES,bIAP inhibitor,mIAP inh,hIAP activ,mIAP act,bIAP activator,hIAP inh,mIAP inh confirm
Cc1cc(NC(=O)Nc2ccc(Cl)c(Cl)c2)n(-c2ccccc2)n1,·,-327,1.5,4.3*,·,-55,-179
CCOC(=O)c1sc(N=NC2=C(O)CC(C)(C)CC2=O)c(C(=O)OCC)c1C,-10,-297,1.2,4*,1.1,-25,-210
COc1ccccc1/C=c1\sc2nc(-c3ccco3)nn2c1=O,5,42*,0.78,0.58,0.9,22,70*
CCCc1cc(=O)[nH]c(SCC(=O)NN(c2ccccc2)c2ccccc2)n1,-29,4,0.92,0.96,1.3,8,·
O=c1c(O)c(-c2ccc(O)c(O)c2)oc2cc(O)cc(O)c12,·,83*,1.1,0.17,·,-9,91*
O=Cc1cccc(OC(=O)/C=C/c2ccco2)c1,·,49*,0.96,0.51,·,4,57*
OCCNc1ncnc2c1nnn2Cc1ccccc1,·,-9,0.91,1.1,·,10,·
CCCNC(=O)C(Cc1ccccc1F)NC(=O)c1ccccn1 (centres undefined),·,-2,0.97,1,·,3,·
COc1cc(CCC(=O)OCC(=O)Nc2ccc(F)cc2F)cc(OC)c1OC,·,-5,1,1,·,-3,·
COc1ccc(NC(=O)Nc2cccc(OC)c2)cc1,·,-66,0.95,1.7,·,5,·
Cc1ccc(S(=O)(=O)CCSc2cccc(C(=O)Nc3ccccc3C(=O)O)c2)cc1,17,6,1.1,0.94,0.8,-8,·
COC(=O)c1cc(C(=O)Nc2ccc(S(N)(=O)=O)cc2)cc([N+](=O)[O-])c1,-8,12,0.91,0.88,1.1,9,·
Cc1cc(C)cc(NC(=O)C2CCN(S(=O)(=O)c3ccc4c(c3)NC(=O)C(C)S4)CC2)c1 (centres undefined),·,-145,1.4,2.5*,·,-44,-96
Cc1ccc(NC(=O)NCC2CCN(Cc3cccc(Cl)c3)CC2)c(Cl)c1,-20,-246,1.5,3.5*,1.2,-46,-120
O=C(Nc1ccc(F)c(Cl)c1)Nc1csc2ccccc12,·,-387,0.92,4.9*,·,8,-115
c1ccc(-c2nccc(-c3ccco3)n2)nc1,0,0,1.1,1,1,-13,·
Cc1ccc(NC(=O)CCNS(=O)(=O)c2ccc3[nH]c(=O)oc3c2)c(C)c1,·,30,1.1,0.7,·,-5,·
CCCSC1=N/C(=C\C=C\c2ccco2)C(=O)S1,31,45*,0.94,0.55,0.7,6,61*
COc1cc(NC(=O)NCC2CCN(Cc3ccccc3F)CC2)cc(OC)c1,·,-208,1.3,3.1*,·,-32,-167
CCOc1ccccc1N1CCN(S(=O)(=O)c2ccc3c4c(cccc24)C(=O)N3)CC1,6,59*,1.1,0.41,0.9,-10,56*
COc1cccc(NC(=O)CN(C)S(=O)(=O)c2ccc3[nH]c(=O)oc3c2)c1,·,42*,1.1,0.58,·,-11,46*
Nc1ccccc1SCC(=O)Nc1ccc2c(c1)OCO2,·,-4,0.94,1,·,6,·
O=c1c(OC2OC(CO)C(O)C(O)C2OC2OC(CO)C(O)C(O)C2O)c(-c2ccc(O)cc2)oc2cc(O)cc(O)c12 (centres undefined),·,43*,1.1,0.57,·,-11,55*
CCN(CC)S(=O)(=O)c1cccc(NC(=O)Nc2cccc(C(F)(F)F)c2)c1,34,i,1.2,7.4*,0.7,-18,-357
COCCNC(=O)C(c1cccc(OC)c1)N(Cc1cccs1)C(=O)Cn1nnc2ccccc21 (centres undefined),9,-2,0.92,1,0.9,8,·
SMILES,bIAP inhibitor,mIAP inh,hIAP activ,mIAP act,bIAP activator,hIAP inh,mIAP inh confirm
CN(Cc1ccccc1)C(=O)c1cn(C)c2ccc(S(=O)(=O)N3CCCC3)cc2c1=O,·,0,1.2,1,·,-16,·
COCc1cc(=O)n2[nH]c(-c3ccsc3-n3c(C)ccc3C)cc2n1,4,56*,0.91,0.44,1,10,58*
O=C1CCCc2ccccc2N1,-2,4,1.2,0.96,1,-22,·
COc1cccc(NC(=O)NC(C)C2CC3CCC2C3)c1 (centres undefined),-9,-167,0.94,2.7*,1.1,6,-97
C[C@@H]1CN([C@@H](C)CO)C(=O)Cc2cc(NC(=O)Nc3ccc(C(F)(F)F)cc3)ccc2O[C@@H]1CN(C)S(=O)(=O)c1ccc(Cl)cc1,·,-41,1.2,1.4,·,-17,·
COc1cc(OC)nc(NC(=O)NS(=O)(=O)c2ccc(OC(F)(F)F)cc2)n1,-3,2,1,0.98,1,-2,·
O=C(O)c1cccc(Nc2nc(-c3cc4ccccc4oc3=O)cs2)c1,·,20,1.4,0.8,·,-40,·
CC(=O)Oc1cc(O)c2c(=O)c(OC(C)=O)c(-c3ccc(OC(C)=O)c(OC(C)=O)c3)oc2c1,·,43*,0.69,0.57,·,31,45*
CS(=O)(=O)c1ccc(C(=O)Nc2nc(-c3ccco3)c(-c3ccco3)s2)cc1,·,60*,0.96,0.4,·,4,70*
S=c1[nH]nc(-c2ccco2)n1/N=C/C=C/c1ccco1,7,69*,0.9,0.31,0.9,10,70*
O=C(NCC(=O)N1CCN(c2ccccc2O)CC1)c1ccc(Br)o1,·,-1,1,1,·,-1,·
CCOc1cc(/C=N/Nc2nc(-c3cccs3)c(NC(C)=O)s2)ccc1O,·,41*,0.86,0.59,·,14,44*
CCC(C)NC(=O)C1CCN(S(=O)(=O)N2CCC3(CC2)OCCO3)CC1 (centres undefined),-10,-2,1,1,1.1,-2,·
Cn1c(/C=C(\C#N)C(N)=S)ccc1-c1ccc(Br)cc1,6,·,·,·,0.9,·,·
COc1ccccc1C(CC(=O)Nc1ccc(C)c(C)c1)c1ccc(OC(C)C)cc1 (centres undefined),15,-114,1,2.1*,0.8,0,-106
O=C(CN(C(=O)c1ccccc1Cl)N1C(=O)CCCC1=O)c1ccc(Cl)cc1,-7,0,1.1,1,1.1,-9,·
Cc1ccc(NC(=O)C2CC(=O)n3c(nc4ccccc43)N2)cc1Cl (centres undefined),-136,-258,1.9,3.6*,2.4*,-92,-125
O=c1[nH]c2ccc(S(=O)(=O)N3CCCCC3)cc2o1,11,80*,0.96,0.2,0.9,4,74*
Cn1c(SCC(=O)NNC(=O)Cc2ccccc2)nc2ccccc2c1=O,-64,14,1,0.86,1.6,-2,·
Cc1ccc(NC(=O)NC2CCCCCCC2)cc1C,·,-233,1.5,3.3*,·,-46,-156
COc1cc(NC(=O)COC(=O)c2ccccc2SCC(=O)N2CCCC2)cc(OC)c1,·,-1,0.9,1,·,10,·
